Columns and labels:
[1] = target: T1, Peroxisome proliferator-activated receptor delta (Homo sapiens, UniProt Q03181); assay: Agonist activity at Gal4-fused human PPARdelta […] binding domain expressed in HEK293 cells by luciferase reporter gene assay; type: cell-based
T1 sequence (Q03181 whole entry): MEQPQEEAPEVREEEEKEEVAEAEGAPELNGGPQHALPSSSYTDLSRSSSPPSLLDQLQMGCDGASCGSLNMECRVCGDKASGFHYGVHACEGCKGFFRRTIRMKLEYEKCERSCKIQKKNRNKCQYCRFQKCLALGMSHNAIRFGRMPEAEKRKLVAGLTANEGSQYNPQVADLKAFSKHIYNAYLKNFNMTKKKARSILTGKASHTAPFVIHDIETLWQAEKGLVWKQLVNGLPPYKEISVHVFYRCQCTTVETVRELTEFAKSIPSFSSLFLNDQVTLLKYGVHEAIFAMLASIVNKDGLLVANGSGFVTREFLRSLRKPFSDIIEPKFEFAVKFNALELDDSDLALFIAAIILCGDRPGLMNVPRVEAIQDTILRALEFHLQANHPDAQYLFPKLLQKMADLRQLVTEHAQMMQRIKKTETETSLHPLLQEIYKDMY

[2] = target: T2, Peroxisome proliferator-activated receptor alpha (Homo sapiens, UniProt Q07869); assay: Agonist activity at Gal4-fused human PPARalpha […] binding domain expressed in HEK293 cells by luciferase reporter gene assay; type: cell-based
T2 sequence (Q07869 whole entry): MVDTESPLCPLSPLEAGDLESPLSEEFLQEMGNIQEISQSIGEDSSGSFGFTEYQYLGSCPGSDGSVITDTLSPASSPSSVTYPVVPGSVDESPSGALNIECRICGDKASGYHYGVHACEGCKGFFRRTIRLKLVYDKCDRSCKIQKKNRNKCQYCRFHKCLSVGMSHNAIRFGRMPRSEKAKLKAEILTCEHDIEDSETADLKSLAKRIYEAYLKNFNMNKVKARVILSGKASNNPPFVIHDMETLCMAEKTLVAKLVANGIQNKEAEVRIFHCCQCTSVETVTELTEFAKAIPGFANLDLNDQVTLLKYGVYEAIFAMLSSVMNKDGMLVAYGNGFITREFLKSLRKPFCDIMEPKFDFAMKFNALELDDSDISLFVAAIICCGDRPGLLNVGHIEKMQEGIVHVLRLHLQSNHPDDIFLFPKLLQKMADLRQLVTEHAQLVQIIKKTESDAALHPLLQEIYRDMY

[3] = Lipophilicity, log D of the compound; type: physicochemical; conditions: octanol/water
[4] = target: T1, Peroxisome proliferator-activated receptor delta; assay: Induction of PPARdelta-mediated PDK4 mRNA upregulation in human myoblast after 24 hrs
In short: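 Myoblasts isolated from human vastus lateralis skeletal muscle by enzymatic digestion, then differentiated into myotubes for 7 days in 2% horse serum. Myotubes were exposed to compound for 24 h, and fold induction of PDK4 mRNA was measured. EC50 was taken from the dose–response curve, with GW501516 run as the reference agonist.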

[5] = target: T3, Peroxisome proliferator-activated receptor gamma (Homo sapiens, UniProt P37231); assay: Agonist activity at Gal4-fused human PPARgamma […] binding domain expressed in HEK293 cells by luciferase reporter gene assay; type: cell-based
T3 sequence (P37231 whole entry): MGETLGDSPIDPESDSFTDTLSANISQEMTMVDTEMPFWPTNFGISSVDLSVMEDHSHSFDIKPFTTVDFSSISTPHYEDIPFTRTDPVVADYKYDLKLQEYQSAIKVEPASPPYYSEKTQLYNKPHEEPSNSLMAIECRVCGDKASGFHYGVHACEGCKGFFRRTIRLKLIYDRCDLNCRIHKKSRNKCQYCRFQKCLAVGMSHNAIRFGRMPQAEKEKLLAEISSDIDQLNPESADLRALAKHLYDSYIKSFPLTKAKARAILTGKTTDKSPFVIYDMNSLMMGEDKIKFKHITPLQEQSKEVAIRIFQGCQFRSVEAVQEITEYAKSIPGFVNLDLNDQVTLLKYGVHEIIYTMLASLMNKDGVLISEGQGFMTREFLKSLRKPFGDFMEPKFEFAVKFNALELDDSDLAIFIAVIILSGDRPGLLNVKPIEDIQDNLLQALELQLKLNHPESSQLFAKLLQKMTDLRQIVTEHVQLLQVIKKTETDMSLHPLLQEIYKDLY

SMILES | EC50 [1] [nM] | EC50 [2] [nM] | logD [3] | EC50 [4] [nM] | EC50 [5] [nM]
Cc1cc(CN2CCC(C(=O)Nc3ccc(Cl)cc3Cl)C2)ccc1OCC(=O)O (stereo not given) | 1000 | – | – | – | –
Cc1cc(CN2CCc3ccccc3C2C(=O)Nc2ccc(Cl)cc2Cl)ccc1OCC(=O)O (racemic) | 10 | 6300 | 2.6 | 70 | 2700
Cc1cc(CN2Cc3ccccc3C[C@H]2C(=O)Nc2ccc(Cl)cc2Cl)ccc1OCC(=O)O | 5 | 2500 | 2.4 | 15 | > 20000
Cc1cc(CN2CCCC2C(=O)Nc2ccc(Cl)cc2Cl)ccc1OCC(=O)O (stereo not given) | 1600 | – | – | – | –
Cc1cc(CN2Cc3ccccc3C[C@@H]2C(=O)Nc2ccc(Cl)cc2Cl)ccc1OCC(=O)O | 0.5 | 1250 | – | – | 800
Cc1cc(CN2Cc3ccccc3C2C(=O)Nc2ccccc2)ccc1OCC(=O)O (stereo not given) | > 60000 | – | – | – | –
Cc1cc(CN2Cc3ccccc3C2C(=O)Nc2ccc(Cl)cc2)ccc1OCC(=O)O (stereo not given) | 2500 | – | – | – | –
Cc1cc(CN2Cc3ncccc3CC2C(=O)Nc2ccc(Cl)cc2Cl)ccc1OCC(=O)O (racemic) | 500 | – | – | – | –
Cc1cc(CN2Cc3ccccc3C2C(=O)O)ccc1OCC(=O)O (stereo not given) | > 20000 | – | – | – | –
Cc1cc(CN2Cc3cccnc3CC2C(=O)Nc2ccc(Cl)cc2Cl)ccc1OCC(=O)O (racemic) | 2000 | – | – | – | –
Cc1cc(CN2Cc3ccccc3C2C(=O)Nc2cc(Cl)ccc2Cl)ccc1OCC(=O)O (stereo not given) | 320 | – | – | – | –
Cc1cc(CN2Cc3ccccc3C2C(=O)Nc2ccc(Cl)cc2Cl)ccc1OCC(=O)O (racemic) | 25 | > 30000 | 2.6 | – | > 30000
